ChEMBL document CHEMBL1131529, “Novel tetranuclear orthometalated complexes of Pd(II) and Pt(II) derived from p-isopropylbenzaldehyde thiosemicarbazone with cytotoxic activity in cis-DDP resistant tumor cell lines. Interaction of these complexes with DNA” (J Med Chem, 1998)
“And” between values parts separate entries of the source, which are not always exact repeats. Identical values can stand only once.

Assays:
GLIOMA#108 = assay: Inhibitory activity against GLIOMA#108 cell line; type: functional, cell-based, Homo sapiens
How it was run: (§1)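 Cells were seeded at 10^4/well and treated 24 h with compounds at 0–100 µM final (solvent ≤10%). Survival was measured by MTT reduction (1 mg/mL, 5 h) read at 520 nm. IC50 came from survival–concentration curves, in quadruplicate.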

Jurkat = assay: Inhibitory activity against JURKAT cell line; type: functional, cell-based, Homo sapiens
How it was run: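 Compounds were added at 0–100 µM final (ethanol or DMSO vehicle, ≤10%) for 24 h. MTT was added to 1 mg/mL for 5 h at 37 °C and absorbance read at 520 nm. IC50 came from % survival vs concentration curves, in quadruplicate.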

HeLa = assay: Inhibitory activity against HeLa cell line; type: functional, cell-based, Homo sapiens
How it was run: (§2)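 HeLa cervical carcinoma cells were grown in DMEM with 10% FCS, and NIH 3T3 cells in DMEM with 10% newborn calf serum. Both were seeded at 10^4 cells/well and exposed 24 h to compounds at 0–100 µM final (ethanol or DMSO ≤10%). MTT was added to 1 mg/mL for 5 h at 37 °C and A520 read. IC50 came from survival curves, in quadruplicate.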

PAM = assay: Inhibitory activity against PAM cell line; type: functional, cell-based, Mus musculus
How it was run: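 Murine keratinocytes, normal Pam and H-ras-transformed Pam-Ras, were grown in DMEM with 10% FCS and 2 mM glutamine. They were seeded at 10^4 cells/well, preincubated 3–4 h, then given compounds at 0–100 µM final for 24 h. MTT was added to 1 mg/mL for 5 h at 37 °C and absorbance read at 520 nm. IC50 came from % survival vs concentration plots, in quadruplicate.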

PAM-RAS (Mus musculus) = assay: Inhibitory activity against PAM-RAS cell line
GLIOMA#112 = assay: Inhibitory activity against GLIOMA#112 cell line; type: functional, cell-based, Homo sapiens; how it was run: as §1
NIH3T3 = assay: Inhibitory activity against 3T3 cell line; type: functional, cell-based, Mus musculus; how it was run: as §2

Tetrameric orthoplatinated p-isopropylbenzaldehyde thiosemicarbazone
IC50 (GLIOMA#108; glioma#108): 54 µM | IC50 (Jurkat): 7 µM | IC50 (HeLa): 20 µM | IC50 (PAM; pam): 30 µM | IC50 (PAM-RAS (Mus musculus); pam-ras): 9 µM | IC50 (GLIOMA#112; glioma#112): 27 µM | IC50 (NIH3T3): 21 µM

CISPLATIN
IC50 (GLIOMA#108; glioma#108): 86 µM | IC50 (Jurkat): 22 µM | IC50 (HeLa): 7 µM | IC50 (PAM; pam): 164 µM | IC50 (PAM-RAS (Mus musculus); pam-ras): 165 µM | IC50 (GLIOMA#112; glioma#112): 120 µM | IC50 (NIH3T3): 35 µM

COc1cc([C@@H]2c3cc4c(cc3[C@@H](O[C@@H]3O[C@@H]5CO[C@@H](C)O[C@H]5[C@H](O)[C@H]3O)[C@H]3COC(=O)[C@H]23)OCO4)cc(OC)c1O [ETOPOSIDE]
IC50 (GLIOMA#108; Homo sapiens, GLIOMA#108): 76 µM | IC50 (PAM; Mus musculus, PAM): 180 µM | IC50 (PAM-RAS (Mus musculus); Mus musculus, PAM-RAS): 136 µM | IC50 (GLIOMA#112; Homo sapiens, GLIOMA#112): 62 µM

Tetrameric orthopalladated p-isopropylbenzaldehyde thiosemicarbazone
IC50 (GLIOMA#108; glioma#108): 40 µM and 62 µM | IC50 (Jurkat): 6 µM and 7 µM | IC50 (PAM-RAS (Mus musculus); pam-ras): 37 µM and 5 µM | IC50 (GLIOMA#112; glioma#112): 50 µM and 35 µM

COc1cccc2c1C(=O)c1c(O)c3c(c(O)c1C2=O)C[C@@](O)(C(=O)CO)C[C@@H]3O[C@H]1C[C@H](N)[C@H](O)[C@H](C)O1 [DOXORUBICIN]
IC50 (PAM; Mus musculus, PAM): 150 µM | IC50 (PAM-RAS (Mus musculus); Mus musculus, PAM-RAS): 156 µM
